Bioassay records deposited in PubChem BioAssay by several laboratories.
GalR3 antagonist: blocks the human galanin receptor 3; HEK293 GalR3-CNG cAMP membrane potential fluorescence; galR3 body fused to GalR1 C-terminus; inhibition, % at 3 µM; actives 0.44% (n = 360,000); O60755;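 active = inhibition above the screen-wide average plus 3 SD, cut at about 13% in these data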;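 note: forskolin and galanin both at EC90 stimulate the cells; cAMP rise reported by CNG channel membrane potential dye signal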
Target sequence (O60755 1-299 limits assumed): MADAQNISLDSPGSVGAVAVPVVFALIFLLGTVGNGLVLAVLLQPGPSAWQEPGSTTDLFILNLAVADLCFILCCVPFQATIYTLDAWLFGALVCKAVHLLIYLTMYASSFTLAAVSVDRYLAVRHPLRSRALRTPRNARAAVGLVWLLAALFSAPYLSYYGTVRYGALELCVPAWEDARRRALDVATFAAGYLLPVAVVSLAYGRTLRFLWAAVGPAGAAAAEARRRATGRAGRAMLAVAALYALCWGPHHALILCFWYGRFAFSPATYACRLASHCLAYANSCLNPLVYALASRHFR
GASC-1 inh: human JMJD2C demethylase inhibition. AID 2099. inhibition, % at 2.35 µM. GST-JMJD2C(1-420) H3K9me3 demethylation, DELFIA europium. actives 0.069% (n = 330,000);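 active = more than half of a compound's replicate wells show inhibition beyond 50%, single wells judged on their own value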;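 note: signal counts dimethyl H3K9 product captured on neutravidin plate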
NR2E3 ag-1: NR2E3 (human) agonism | inhibition of corepressor binding, % at 4.78 µM | actives 0.12% (n = 320,000) | Q9Y5X4 | GST-NR2E3/biotin-RetCOR TR-FRET, 1536-well;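 active = percent inhibition above the cutoff of mean plus 3 SD of all tested compounds, set per screening campaign, cut at about 20% in these data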
Target sequence (Q9Y5X4 whole entry, looked up): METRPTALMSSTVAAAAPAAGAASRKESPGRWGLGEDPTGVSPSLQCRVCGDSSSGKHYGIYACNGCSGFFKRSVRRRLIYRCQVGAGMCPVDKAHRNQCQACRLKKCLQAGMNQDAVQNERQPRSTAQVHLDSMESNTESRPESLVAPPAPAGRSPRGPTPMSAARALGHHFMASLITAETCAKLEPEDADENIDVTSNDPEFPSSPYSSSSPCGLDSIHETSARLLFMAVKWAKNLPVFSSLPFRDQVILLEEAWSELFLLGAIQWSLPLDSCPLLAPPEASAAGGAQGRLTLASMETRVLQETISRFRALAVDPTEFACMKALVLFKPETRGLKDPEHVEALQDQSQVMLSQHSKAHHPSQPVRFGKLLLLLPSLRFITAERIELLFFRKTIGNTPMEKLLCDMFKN
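Test system: GST-NR2E3 and biotin-RetCOR proteins | Quantity: 1.35 nM GST-tagged NR2E3 final | Medium: Tris pH 7.5 | Also added: 7 nM biotin-RetCOR | Dosing: Compound at 4.8 µM, single dose | Timing: 5 h at 4 °C | Detection: Time-resolved FRET | Read-out basis: Percent inhibition | Benchmarks: Biotin wells as high control, 0.6% DMSO wells as low control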
NR2E3 ag-2: agonists of human NR2E3 nuclear receptor; AID 602229; CHO-S Gal4-NCOR/VP16-NR2E3 two-hybrid, luciferase; inhibition of corepressor binding, % at 3.98 µM; actives 0.35% (n = 360,000); Q9Y5X4;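 active = inhibition above the mean of all tested compounds plus 3 SD, cut at about 70% in these data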;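 note: higher means lower luciferase signal from less NR2E3 corepressor binding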
697 NFkB inh: inhibitors of the PMA/ionomycin-induced NF-kB reporter in 697 B cells | actives 0.33% (n = 330,000) | 697 B-cell NF-kB luciferase reporter, 16 h | inhibition, % at 4 µM; in the data active = inhibition above about 35%
Jurkat NFkB inh: lowers PMA/ionomycin-induced NF-kB signal in Jurkat cells; PMA/ionomycin-induced NF-kB luciferase reporter, luminescence; inhibition, % at 4 µM; actives 0.53% (n = 330,000); AID 435003; in the data active = inhibition above about 50%
NR2E3 ag conf: NR2E3 agonism confirmed in two-hybrid assay. CHO-S mammalian two-hybrid NR2E3-NCOR, luciferase luminescence. inhibition, % at 3.98 µM. actives 51% (n = 2,300). shares compounds with NR2E3 ag-2;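 active = average inhibition above a cutoff equal to the mean inhibition of all tested compounds plus one SD, cut at about 70% in these data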
GAL4-VP16 luc: GAL4-VP16 reporter inhibition in NR2E3 agonist counterscreen; CHO-S GAL4-VP16 luciferase reporter, luminescence; shares compounds with NR2E3 ag-2; actives 29% (n = 2,300); inhibition, % at 3.98 µM;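 active = mean inhibition above a cutoff equal to the average over all tested compounds plus one standard deviation, cut at about 70% in these data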;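 note: luciferase from a UAS reporter driven by GAL4-VP16 transactivation; higher means less reporter light so more repression of VP16 activity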
GalR3 antag conf: GalR3 (human) antagonism, confirmation. shares compounds with GalR3 antagonist. HEK293 GalR3 CNG cAMP biosensor, membrane potential fluorescence; galR3 fused to GalR1 carboxy tail; challenged with forskolin and galanin at EC90. inhibition, % at 3 µM. actives 59% (n = 1,600). AID 652245;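 active = inhibition above the primary screen's cutoff, the mean inhibition of all screened compounds plus 3 SD, cut at about 13% in these data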
CNG parental: counter-screen for GalR3 antagonists: nonspecific agonists in parental HEK-CNG cells; activation, % at 3 µM; HEK293-CNG parental cells, cAMP membrane potential fluorescence; normalised: DMSO wells 0%, forskolin wells 100%; shares compounds with GalR3 antagonist; actives 10% (n = 1,600); AID 652268; in the data active = activation above about 1.3%
Hits are given with their value; . = inactive; / = no result given. Shown are actives, neighbours in structure and some others; about 1.5% of the full set was active somewhere.

SMILES	GalR3 antagonist	GASC-1 inh	NR2E3 ag-1	NR2E3 ag-2	697 NFkB inh	Jurkat NFkB inh	NR2E3 ag conf	GAL4-VP16 luc	others
COC(=O)C1C(OC(=O)c2ccccc2)CC2CCC1[N+]2(C)C (centres undefined)	.	/	/	/	/	/	/	/
COc1cccc2c1N=C1CCCC3CN(C(C)=O)CCC123 (centres undefined)	.	/	/	.	/	/	/	/
Oc1ccc(C2=CCNCC2)cc1O	73.5	.	.	.	.	.	/	/	GalR3 antag conf=86.5;CNG parental=.
CCN1CCC2(CC1)NC(=O)c1ccccc1O2	.	.	.	.	.	.	/	/
CCC(=NCCc1c[nH]c2ccccc12)c1c(O)n(C)c(=O)n(C)c1=O	76.3	.	.	73.1	.	.	86.6	77.2	GalR3 antag conf=36.8;CNG parental=6.7
CCC(C)C1NC(=O)C(NC(=O)C(CC(C)C)N(C)C(=O)C2CCCN2C(=O)C(C)O)C(C)OC(=O)C(Cc2ccc(OC)cc2)N(C)C(=O)C2CCCN2C(=O)C(CC(C)C)NC(=O)[C@H](C)C(=O)[C@H](C(C)C)OC(=O)CC1O (some centres undefined)	.	/	/	102.1	/	/	98.7	99.6
CC(=O)OC1C(O)C(C)OC(OC2C(OC(=O)C3CCC4C(C3)OC3(CC(OC(=O)/C=C/c5ccccc5)C(C)CO3)C43CO3)OC(C)C(O)C2OC(C)=O)C1O (centres undefined)	.	/	/	103.0	/	/	99.3	99.4
Oc1c(Cl)c(Cl)c(Cl)c(Cl)c1Cl	.	.	.	98.3	.	.	98.7	91.8
CCOP(=O)(CCP(=O)(OCC)OCC)OCC.C[CH2][Sn]([Cl])([Cl])[CH2]C	.	/	/	91.5	/	/	99.6	.
CN1CCCN(c2ccc([N+](=O)[O-])nc2)CC1	.	.	.	.	.	.	/	/
CCOC(=O)[C@]12Cc3cc(C)ccc3[C@H]1N(C1CCCCC1)C(=O)c1cc(OC)ccc12	38.3	/	/	94.9	/	/	98.8	.	GalR3 antag conf=47.1;CNG parental=3.3
CCC(=NCCOc1ccc(Cl)cc1)c1c(O)n(C)c(=O)n(C)c1=O	.	.	.	79.2	.	.	95.6	82.9
CC(O)C1C=CC=CC(=O)OC2CC3OC4C5OC5(C)CCC4(COC(=O)C4OC4(C)C(O)CO1)C2(C)C31CO1 (centres undefined)	.	/	/	101.1	/	/	99.2	97.4
CS(=O)(=O)N1Cc2cc(Br)ccc2-n2nncc2C1	.	/	/	/	/	/	/	/
Cc1nn(Cc2ccccc2)c(C)c1C(=O)OCC(=O)Nc1cc(S(C)(=O)=O)ccc1Cl	.	.	.	.	.	.	/	/
CC1=CC2OC3CC4OC(=O)C=CC=CC(=O)OCCC(C)C(O)C(=O)OCC2(CC1O)C4(C)C31CO1 (centres undefined)	/	/	/	99.5	/	/	99.5	98.6
COc1ccc2nc(-c3ccc(CN4CCC(n5nnc6ccccc65)CC4)cc3)c(-c3ccccc3)nc2c1	.	/	/	/	/	/	/	/
O=C(N/N=C/c1c(O)n(CCc2ccc(F)cc2)c(=O)[nH]c1=O)c1ccncc1	24.8	.	.	.	.	.	/	/	GalR3 antag conf=19.0;CNG parental=.
O=C(N/N=C/c1c(O)n(Cc2ccccc2)c(=O)[nH]c1=O)c1ccccc1O	.	.	.	.	.	.	/	/
COC(=O)C12OCC34C(CC5C(C)=C(O)C(=O)CC5(C)C3C(O)C1O)OC(=O)C(OC(=O)/C=C(\C)C(C)C)C24 (centres undefined)	.	/	/	103.0	/	/	99.7	100.0
CN(C)c1ccc(/C=C/c2cc[n+](C)c3ccccc23)cc1	.	/	/	.	/	/	76.7	.
CCC1(OC(=O)CN)C(=O)OCc2c1cc1n(c2=O)Cc2cc3ccccc3nc2-1 (centres undefined)	/	.	.	93.2	/	/	93.9	.
COc1cc2c(cc1OC)C1C(=O)c3ccc4c(c3OC1CO2)CC(C(C)C)O4 (centres undefined)	95.5	/	/	102.3	/	/	96.2	94.3	GalR3 antag conf=108.0;CNG parental=.
Clc1cc(Cl)cc(CN2Cc3cc(Br)ccc3-n3nncc3C2)c1	.	/	/	/	/	/	/	/
COC(=O)C(O)(c1ccc(NC(=S)NC(=O)c2ccc(Cl)cc2Cl)c(C)c1)C(F)(F)F (centres undefined)	.	.	.	.	.	.	/	/
SMILES	GalR3 antagonist	GASC-1 inh	NR2E3 ag-1	NR2E3 ag-2	697 NFkB inh	Jurkat NFkB inh	NR2E3 ag conf	GAL4-VP16 luc	others
N#CC(C#N)=NNc1ccc(-n2ccc(C(F)(F)F)n2)cc1	73.8	.	.	95.5	.	.	.	.	GalR3 antag conf=80.1;CNG parental=.
CCOC(=O)[C@]12Cc3cc(OC)ccc3[C@H]1N(C1CCCCC1)C(=O)c1cc(OC)ccc12	.	/	/	.	/	/	/	/
CC1=CC2OC3CC4OC(=O)C=CC=CC(C(C)O)OCC(O)C(C)CC(=O)OCC2(CC1O)C4(C)C31CO1 (centres undefined)	.	/	/	101.5	/	/	100.1	98.6
O=C(N/N=C/c1c(O)n(CCc2ccc(F)cc2)c(=O)[nH]c1=O)c1ccccc1	.	.	.	.	.	.	/	/
CC(=O)OC(C)(C)/C=C/C(=O)C(C)(O)C1C(O)CC2(C)C3CC=C4C(CC(O)C(=O)C4(C)C)C3(C)C(=O)CC12C (centres undefined)	.	/	/	.	/	/	79.7	.
O=c1[nH]c2ccccc2n1C1CCN(C(CCc2ccccc2)c2nnnn2-c2ccc3c(c2)OCCO3)CC1 (centres undefined)	20.7	/	/	.	/	/	.	.	GalR3 antag conf=16.9;CNG parental=.
NC(=S)c1cn(C2OC(CO)C(O)C2O)c2ncnc(N)c12 (centres undefined)	51.2	.	.	103.2	/	/	98.2	88.0	GalR3 antag conf=82.9;CNG parental=.
CC(=O)c1cn(Cc2ccccc2F)c2ccccc12	.	.	/	83.2	.	.	90.1	74.9
c1ccc2c(c1)[IH]c1ccccc1-2	85.7	/	/	100.5	/	/	97.5	88.0
CCC(=O)N1CCN(CCN=Cc2c(O)n(C)c(=O)n(C)c2=O)CC1	.	.	.	.	.	.	/	/
Cc1ccc(C(=O)NCCN2CCC3(CC2)C(=O)NCN3c2ccccc2)cc1	.	/	/	/	/	/	/	/
CCOC(=O)c1cc2c(cn1)[C@@H](CCO)NC2	.	/	/	.	/	/	/	/
COC(=O)C1=C(c2ccc(OCc3ccccc3)cc2)C[C@@H]2CC[C@H]1N2C(=O)NCCc1ccc(F)cc1	.	/	/	.	/	/	/	/
CCN(CC)c1ccc(/C=C2\C(=O)NC(=O)N(CC3CCCO3)C2=O)cc1 (centres undefined)	.	.	.	.	.	.	/	/
